Assay results pooled from the literature.
Target: Serine/threonine-protein kinase WNK3 (WNK3, Homo sapiens, UniProt Q9BYP7)

SMILES | assay | setting | remaining binding [%]
c1cncc(-c2cccc(Nc3nccc(NC4CCCCC4)n3)c2)c1 | binding, competition with immobilised ligand | 10 µM | 94
COc1ccc2c(c1)O[C@@H](c1ccc(OC)c(OC)c1)C[C@H]2NC(=O)C1(c2ccc3c(c2)OC(F)(F)O3)CC1 | cell-free assay, competition with immobilised ligand | 1 µM | 100
O=C(NCC1CCOCC1)c1n[nH]cc1NC(=O)c1c(F)cccc1F | binding, competition with immobilised ligand | 1 µM | 95
O=C(NCCCN1CCOCC1)c1ccc(Nc2ncc(Cl)c(-c3ccc(Cl)s3)n2)cc1 | binding, competition with immobilised ligand | 1 µM | 100
CN([C@@H]1CCc2c(CC(=O)O)c3cc(S(C)(=O)=O)ccc3n2C1)S(=O)(=O)c1ccc(F)cc1 | cell-free assay, competition with immobilised ligand | 1 µM | 83
O=C(NCCCN1CCOCC1)c1ccc(Nc2nccc(-c3cc4ccccc4s3)n2)cc1 | binding, competition with immobilised ligand | 1 µM | 100
CC1=C(C#N)[C@@H](c2ccc3[nH]nc(C)c3c2)C(C#N)=C(c2ccc(Cl)cc2)N1 | cell-free assay, competition with immobilised ligand | 1 µM | 100
CNC(=O)[C@@H]1CC[C@@H](n2c(-c3ccc4cnccc4c3)nc3ccc(C(=O)NCc4cccc(C(N)=O)c4)cc32)C1 | binding, competition with immobilised ligand | 1 µM | 100
F[C@@H]1CCN(c2nccc(-c3cnn4ncccc34)n2)C1 | binding | 1 µM | 100
COc1ncc2cc3ccccc3nc2c1C#N | cell-free assay, competition with immobilised ligand | 5 µM | 96
CN(C)c1ncc(F)c(-c2cnn3ncccc23)n1 | binding | 1 µM | 90
Cn1cc(Cl)c2c(Oc3c(F)cc(Nc4cc(Cl)nc(N)n4)cc3F)ccnc21 | cell-free assay, competition with immobilised ligand | 0.1 µM | 95
CN(C)c1nccc(-c2cnc3ncccn23)n1 | binding | 1 µM | 67
COc1cnc(Nc2cccc(S(N)(=O)=O)c2)nc1N1CCN(c2ccccc2)CC1 | binding, competition with immobilised ligand | 1 µM | 97
c1cnn2ncc(-c3ccnc(N4CCC45COC5)n3)c2c1 | binding | 1 µM | 68
O=C(c1ccc(Nc2ncc(Cl)c(-c3ccc(Cl)s3)n2)cc1)N1CCC(N2CCCC2)CC1 | binding, competition with immobilised ligand | 1 µM | 73
Cc1c[nH]c2nccc(Oc3c(F)cc(Nc4cc(Cl)nc(N)n4)cc3F)c12 | cell-free assay, competition with immobilised ligand | 0.1 µM | 90
N[C@H]1CCN(c2nccc(-c3cnn4ncccc34)n2)C1 | binding | 1 µM | 90
CO[C@@H](C)c1c(Nc2ccc([C@H](N(C)C(=O)C3CCS(=O)(=O)CC3)C(F)(F)F)cc2)cnc2cc(Cl)nn12 | cell-free assay, competition with immobilised ligand | 1 µM | 95
COc1ccnn2ncc(-c3ccnc(N(C)C)n3)c12 | binding | 1 µM | 92
Cc1nccc(COC(=O)N2C[C@@H]3[C@@H](CNC(=O)c4ccc5[nH]nnc5c4)[C@@H]3C2)n1 | cell-free assay, competition with immobilised ligand | 1 µM | 91
Cc1cnn2ncc(-c3ccnc(N(C)C)n3)c2c1 | binding | 1 µM | 85
